Assay outcomes (PubChem BioAssay)
MPTP inh – mitochondrial permeability transition pore inhibitors, primary screen, biochemical, isolated mouse mitochondria, absorbance | Ca2+ swelling absorbance, 30 min | inhibition, % at 10 µM | actives 1.4% (n = 360,000);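 active = inhibition of 50% or more, scaled per plate between neutral and stimulator controls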;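 note: 0% = DMSO wells given calcium and 100% = 1 mM EGTA wells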
rCAG RNA binder – binders of r(CAG) RNA repeats, primary screen, biochemical, fluorescence | r(CAG) RNA repeat, TO-PRO-1 dye displacement fluorescence | inhibition, % at 3 µM | actives 1.3% (n = 370,000) | AID 651821, 2012;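 active = inhibition above the plate cutoff, the mean of all test compounds on that plate plus 3 SD, cut at about 35% in these data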;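 note: 0% = DMSO alone and 100% = 100 µM mitoxantrone as full dye displacement; higher means more dye released from RNA so lower well fluorescence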
T cell HTS – modulators of CD8 T cell-vesicle binding, primary screen, mouse 2C CD8+ T cells, flow cytometry; 2C CD8+ T cell-vesicle binding; active compounds read low; response (vesicle binding), % at 7 µM; actives 0.068% (n = 330,000); AID 2052, 2009;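 active = response, share of CD8 T cells binding vesicles, and their 90th percentile fluorescence all below set limits, cut at about 80% in these data, passing the limit was not always enough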;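 note: values below 100% mean blocked vesicle binding to the CD8+ T cells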
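material = purified 2C TCR transgenic mouse naive CD8+ T cells | controls = Unloaded micro-vesicles (low), QL9 vesicles with 0.7% DMSO (high) | detection = cytometric PE anti-B7-1 and Alexa647 anti-CD8 signals after 1% paraformaldehyde fixation | incubation = binding step 1.5 h, 37 °C, antibody labelling 20 min, ice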
Exocytosis inh – LAMP-1 surface exposure blockers, TALL-104 cells – cell-based, flow cytometry, MLPCN library, primary screen | TALL-104 LAMP-1 surface exposure; cells stimulated with thapsigargin and PMA | inhibition, % at 10 µM | actives 0.66% (n = 360,000) | AID 651702, 2012;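 active = inhibition above about 55%, limit read from the data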
V-ATPase pHluor – regulators of yeast V-ATPase proton pumping, primary screen, pHLuorin cytosolic pH fluorescence. response, % at 10 µM. S. cerevisiae. actives 0.37% (n = 350,000); in the data active = response mostly above about 7.3%, no sharp cut-off; inactive = mostly below about 5.4%; note: actives read high
Beta2AR agonist – beta2AR agonists driving receptor internalization, primary screen, cell-based, FAP fluorogen, flow cytometry | Am2.2-beta2AR cells | actives 0.43% (n = 340,000) | Beta-2 adrenergic receptor (Homo sapiens), P07550 | AID 504454, 2011 | response, % (no concentration beside the values);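 active = response above a set limit, near 3 SD of response in nonfluorescent compounds, cut at about 42% in these data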
Target sequence (P07550 whole entry, looked up): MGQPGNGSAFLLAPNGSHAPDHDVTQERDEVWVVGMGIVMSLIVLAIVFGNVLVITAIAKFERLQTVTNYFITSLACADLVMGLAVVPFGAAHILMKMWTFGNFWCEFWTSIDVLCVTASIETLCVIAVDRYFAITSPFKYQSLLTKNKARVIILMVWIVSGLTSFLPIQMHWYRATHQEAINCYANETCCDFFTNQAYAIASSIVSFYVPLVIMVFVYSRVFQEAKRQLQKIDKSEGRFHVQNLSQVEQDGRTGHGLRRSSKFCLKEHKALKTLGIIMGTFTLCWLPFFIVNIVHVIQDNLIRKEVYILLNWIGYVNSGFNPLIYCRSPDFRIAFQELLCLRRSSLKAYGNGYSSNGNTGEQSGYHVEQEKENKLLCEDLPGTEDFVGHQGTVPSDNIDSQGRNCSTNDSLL
Rh123 counter – fluorescence retest of MPTP screen hits in isolated mitochondria, single concentration; shares compounds with MPTP inh; membrane potential, Rhodamine 123 fluorescence; inhibition, % at 10 µM; actives 78% (n = 5,000); AID 624504, 2012; in the data active = inhibition above about 22%;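 note: 0% = DMSO vehicle and 100% = positive control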
MPTP abs DR – mitochondrial permeability transition pore inhibitors, dose response, biochemical, absorbance, uHTS hits; actives 58% (n = 780); isolated mitochondria swelling; shares compounds with MPTP inh; IC50, µM; AID 651561, 2012; in the data active = IC50 below about 20 µM
MPTP counter DR – fluorescent counter-screen in isolated mitochondria, dose response, counter-screen for MPTP inhibitor project, biochemical, fluorescence, uHTS hits; shares compounds with MPTP inh; isolated mitochondria counterscreen, fluorescence read-out; IC50, µM; actives 49% (n = 780); AID 651564, 2012; in the data active = IC50 below about 80 µM
The depositor's hits bear a star; i = inactive; / = no result given; + = active, no number. Sampled rows, rich in hits. Any-hit rate of the full collection: about 3.8%.

SMILES	MPTP inh	rCAG RNA binder	T cell HTS	Exocytosis inh	V-ATPase pHluor	Beta2AR agonist	Rh123 counter	others
CCOC(=O)c1sc(NC(=O)CSc2nnnn2-c2ccccc2)nc1C	0	3	153	2	-3	-1	/
CC(C)[C@H](NS(=O)(=O)c1ccc(F)cc1F)C(=O)N1CCC[C@H]1C(=O)NCCc1ccccc1Cl	/	-2	/	/	/	/	/
COc1ccccc1/C=C/C(=O)c1cc(Br)ccc1OC(=O)c1ccco1	57*	3	268	-2	-2	25	-9
CN(Cc1nccn1C)C(=O)c1cc(COc2ccc3ncccc3c2)on1	70*	-6	257	0	1	-5	19	MPTP abs DR=19*;MPTP counter DR=46*
CC(NC(=S)Nc1ccc(OC(F)F)c(Cl)c1)C(C)(C)C (configuration not stated)	93*	2	156	1	3	16	95*
CCCN(C(=O)COC(=O)c1[nH]c(C)c(C(=O)OC)c1C)c1c(N)n(Cc2ccccc2)c(=O)[nH]c1=O	60*	1	404	-8	0	8	-19	MPTP abs DR=>100;MPTP counter DR=>80
COC(=O)c1c(NC(=O)c2ccccc2C(=O)O)sc2c1CCCC2	0	24	/	-9	-1	/	/
c1ccc2c(c1)oc1c(NCc3ccc4c(c3)OCO4)ncnc12	84*	/	190	1	4	-5	110*
Cc1cc(NC(=O)Nc2ccccc2F)ccc1Br	84*	10	313	-8	-2	2	91*
O=C(CSC1=NS(=O)(=O)c2cc(Cl)ccc2N1)c1ccc(Cl)cc1	98*	17	318	-2	-2	-1	88*
COCCCNC(=O)c1c(N)n(/N=C/c2cccnc2)c2nc3ccccc3nc12	+	7	948	3	-6	0	-2
O=C(NC1CCCC1)C1(C(=O)C2CC2)CC(c2ccccc2C(F)(F)F)=NO1 (configuration not stated)	/	-1	/	/	/	/	/
N/C(=N\OC(=O)c1ccccc1)c1ccccn1	-1	1	210	3	5	-5	/
CCc1ccc(-c2cc(C(=O)N3N=C(C(F)F)CC3(O)C(F)F)c3ccccc3n2)cc1 (configuration not stated)	84*	11	380	1	3	8	83*
Cn1c(SC(C(=O)Nc2ccc(F)cc2)c2ccccc2)nc2ccccc21 (configuration not stated)	64*	5	296	-2	1	-3	66*
CCCN1CCN(C(=S)Nc2ccc([N+](=O)[O-])cc2)CC1	60*	-1	102	0	-5	2	66*
Cc1[nH]c2ccccc2c1CC(=O)Nc1ccc(Nc2cccnc2)c(-c2ccc(OC(F)(F)F)cc2)c1	/	11	/	/	/	/	/
C=CCN(CC#Cc1ccccn1)Cc1ccc(OC)cc1OC	/	0	/	/	/	/	/
Cc1ccccc1-c1nsc(SCC(=O)Nc2ccc3c(c2)OCO3)n1	84*	2	504	-8	1	1	66*
Cc1c(NC(=O)Nc2ccc(Cl)c(Cl)c2)c(=O)n(-c2ccccc2)n1C	90*	0	208	-1	-2	-6	90*
Cc1cccc(NC(=O)Nc2ccc(Oc3c(F)c(F)c(F)c(F)c3F)cc2)c1	88*	-1	430	-3	3	1	60*
COc1cc(/C=C2\C(=O)NN(c3ccccc3)C2=O)ccc1OCC(N)=O	/	2	288	/	/	/	/
C[C@@H]1C=CCCO[C@]12C(=O)N(Cc1ccc(Br)cc1)c1ccccc12	/	1	/	/	/	/	/
Cc1ccc2nc(SC(C)C(=O)Nc3cccc([N+](=O)[O-])c3)[nH]c2c1 (configuration not stated)	59*	7	218	4	-1	19	85*
C[C@H](CO)N1C[C@H](C)[C@@H](CN(C)C(=O)NC2CCCCC2)Oc2ccc(NS(=O)(=O)c3ccc(F)cc3)cc2C1=O	0	-5	709	-2	-1	-9	/
SMILES	MPTP inh	rCAG RNA binder	T cell HTS	Exocytosis inh	V-ATPase pHluor	Beta2AR agonist	Rh123 counter	others
CCOC(=O)N1CCN(CCC(=O)c2ccc(Cl)cc2)CC1	103*	1	537	35	1	2	4	MPTP abs DR=i;MPTP counter DR=>80
CC(NC(=S)Nc1cccc(C(F)(F)F)c1)C(C)(C)C (configuration not stated)	94*	-3	466	-9	-2	3	95*
O=[N+]([O-])c1cccc(-c2nc(NCc3ccccc3)c3ccccc3n2)c1	25	5	631	18	-2	-4	/
CCc1ccc(CNCC(=O)N2CCC3(CC2)OCCO3)s1	/	2	/	/	/	/	/
CCC(C)N(C(=O)c1oc(=O)c2ccccc2c1-c1ccc(C)cc1)C(C)CC (configuration not stated)	/	2	/	/	/	/	/
Nc1ccc(S(=O)(=O)Nc2cnc3ccccc3n2)cc1	0	4	192	3	-5	-4	/
COC(=O)c1ccc(N2NC(=O)/C(=C/c3ccc(OC)c(OC)c3)C2=O)cc1	0	26	208	-1	1	13	/
FC(F)(F)c1cnc(NNC(=S)Nc2ccc(Cl)cc2)c(Cl)c1	100*	12	255	-5	-2	9	92*
CC(O)CNCCCOc1ccc(Cl)cc1C(C)(C)C (configuration not stated)	74*	2	355	11	0	30	-17	MPTP abs DR=5*;MPTP counter DR=>80
O=C(Nc1cccc(C(F)(F)F)c1)c1sc(Cl)nc1C(F)(F)F	83*	0	836	-2	1	12	77*
C=CCN1[C@H](CC(C)C)COc2cccc(N3CCSCC3)c2S1(=O)=O	/	-1	/	/	/	/	/
CCOc1ccc(-n2c(SCC(=O)NN=Cc3ccc(C(=O)O)cc3)nnc2-c2cccnc2)cc1	/	15	/	/	/	/	/
C=CC[C@H]1c2ccccc2[C@H]2N3N=Cc4ccccc4[C@H]3[C@H](CCCC)C(=O)N2N1C(=O)NCc1ccccc1	/	4	/	/	/	/	/
CCOc1ccccc1CNS(=O)(=O)c1ccc(-c2cnc(C3CC3)o2)cc1	51*	3	i	14	-1	17	84*
O=C(NN=C1CCCC1)c1cc(Br)ccc1O	-1	9	0	-2	0	-5	/
COC(=O)C1CN(Cc2ccccc2)CCS(=O)(=O)N1Cc1cn(Cc2ccccc2Br)nn1 (configuration not stated)	/	0	/	/	/	/	/
